The nature of series [1]: Metabolic stability in rat liver microsomes assessed as parent compound remaining at 0.2 uM preincubated for 5 mins followed by NADPH addition measured up to 60 mins by UPLC-MS/MS analysis. The class given is ADME, microsome. Conditions: read-out: Stability. A digest of the protocol:
(§1)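 Pooled mouse, rat or human liver microsomes 0.2 mg/mL with 1 mM NADPH, 5 mM MgCl2, 100 mM potassium phosphate pH 7.4 and 0.2 µM compound; 5-min preincubation at 37 °C, NADPH start, sampled at 5, 15, 30, 60 min; ice-cold acetonitrile stop; UPLC-MS/MS; percent parent remaining at 60 min.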

Series [2] concerns the target T1, Nonstructural protein 5A (Hepatitis C virus) (UniProt Q5L478).
T1 sequence (whole entry): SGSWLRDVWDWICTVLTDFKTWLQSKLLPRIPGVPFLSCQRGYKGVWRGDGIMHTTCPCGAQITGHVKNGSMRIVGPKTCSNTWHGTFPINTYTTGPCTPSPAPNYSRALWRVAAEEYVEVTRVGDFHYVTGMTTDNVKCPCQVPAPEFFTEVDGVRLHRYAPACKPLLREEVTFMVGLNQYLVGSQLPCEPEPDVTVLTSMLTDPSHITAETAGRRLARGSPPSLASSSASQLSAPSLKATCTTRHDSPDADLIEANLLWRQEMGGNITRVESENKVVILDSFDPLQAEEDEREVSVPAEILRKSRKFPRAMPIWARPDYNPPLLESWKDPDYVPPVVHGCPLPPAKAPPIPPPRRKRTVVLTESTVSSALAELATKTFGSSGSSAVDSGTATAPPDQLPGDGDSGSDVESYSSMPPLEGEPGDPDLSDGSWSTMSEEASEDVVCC
The experiment in a line: Potency index, ratio of ombitasvir IC50 to compound IC50 for inhibition of NS5A in HCV genotype 6a infected in human HuH7 replicon cells expressing HCV genotype 1b chimeric replicon. The class given is cell-based. Conditions: Hepatitis C virus subtype 6a. On the technique in general: In antiviral work, replicon cells carry a viral genome segment that copies itself.

Series [3] in a line: Cmax in mouse at 10 mg/kg, ig administered as single dose by UPLC-MS/MS analysis. The class given is ADME, organism-based. Further details: dose 10 mg/kg, route intragastric. Conditions: in vivo, po. A digest of the protocol: (§2)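 Adult male mice (12 h light-dark, 22 °C, 55% humidity) fasted 12 h with free water, then given a single 10 mg/kg intragastric dose; plasma concentrations by UPLC-MS/MS; PK parameters calculated by software.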

Series [4] can be described thus: AUC (0 to t) in mouse at 10 mg/kg, ig administered as single dose by UPLC-MS/MS analysis. The class given is ADME, organism-based. Conditions: in vivo, po. A digest of the protocol:
as §2

Series [5] has as its target T1, Nonstructural protein 5A (Hepatitis C virus). Description: Potency index, ratio of ombitasvir IC50 to compound IC50 for inhibition of NS5A in HCV genotype 3a infected in human HuH7 replicon cells expressing HCV genotype 1b chimeric replicon. The class given is cell-based. Conditions: Hepatitis C virus subtype 3a.
A short description of series [6]: Metabolic stability in mouse liver microsomes assessed as parent compound remaining at 0.2 uM preincubated for 5 mins followed by NADPH addition measured up to 60 mins by UPLC-MS/MS analysis. The class given is ADME, microsome. Conditions: read-out: Stability. Summed up:
as §1
Background: Liver microsomes are vesicles of endoplasmic reticulum, rich in cytochrome P450 enzymes.

The nature of series [7]: Metabolic stability in human liver microsomes assessed as parent compound remaining at 0.2 uM preincubated for 5 mins followed by NADPH addition measured up to 60 mins by UPLC-MS/MS analysis. The class given is ADME, microsome. Conditions: read-out: Stability. Summed up:
as §1

A short description of series [8]: Half life in mouse at 10 mg/kg, ig administered as single dose by UPLC-MS/MS analysis. The class given is ADME, organism-based. Conditions: in vivo, po. Summed up: as §2
Series [9] in a line: Tmax in mouse at 10 mg/kg, ig administered as single dose by UPLC-MS/MS analysis. The class given is ADME, organism-based. Conditions: in vivo, po. A digest of the protocol: as §2

For orientation: Cmax means the peak of the concentration-time curve. As usually defined, the AUC(0-t) is the area under the concentration-time curve up to a stated or last time point. By half-life is commonly meant the time needed for the level to fall by half in the phase considered. A low value points to rapid decline. In general, Tmax refers to the time at which the peak concentration occurs.

For the compound `COC(=O)N[C@H](C(=O)N1CCC[C@H]1C(=O)Nc1ccc([C@@H]2CC[C@@H](c3ccc(NC(=O)[C@@H]4CCCN4C(=O)[C@@H](NC(=O)OC)C(C)C)cc3)N2c2ccc([Si](C)(C)C)cc2)cc1)C(C)C`, the remaining at 1 h, 0.2 µM amounted to 101% in series [1], 93.3% in series [6] and 99.2% in series [7]. The Ratio IC50 was 2.4 in [2] and 2.3 in [5]. In series [3], this compound returned a Cmax of 262 ng/mL. The compound further had an AUC(0-t) in series [4] of 2910 ng·h/mL. In series [8], this compound had a half-life of 8.8 h. The Tmax in series [9] is 3 h.

As to `COC(=O)N[C@H](C(=O)N1CCC[C@H]1C(=O)Nc1ccc([C@@H]2CC[C@@H](c3ccc(NC(=O)[C@@H]4CCCN4C(=O)[C@@H](NC(=O)OC)C(C)C)cc3)N2c2ccc([Si](C)(C)C(C)(C)C)cc2)cc1)C(C)C`, the remaining at 1 h, 0.2 µM in series [1] came out at 87%; in series [6], 92.1%; in series [7] it was 84.3%. Besides, the figures for the Ratio IC50 in series [2] and in [5] were 3.7 and 7.2, respectively. The highest level in series [3] (Cmax) was 211 ng/mL. For the same compound, the AUC(0-t) in series [4] is 3520 ng·h/mL. The half-life in series [8] was 34.7 h. The Tmax in series [9] stood at 3 h.

The record behind these values is ChEMBL document CHEMBL4196017, “Design, synthesis and identification of silicon-containing HCV NS5A inhibitors with pan-genotype activity” (Eur J Med Chem, 2018).
